pIC50, pKi: −log10 of the molar value. Active and inactive are the calls of the source.
Columns and labels:
Onchocerca volvulus [1] = experiment: Antiparasitic activity against Onchocerca volvulus assessed as larval toxicity at 100 uM after 6 days by using inverted microscopic analysis; type: functional, organism-based
Onchocerca volvulus [2] = experiment: Antiparasitic activity against Onchocerca volvulus assessed as inhibition of L3 to L4 larval molting at 100 uM after 6 days by using inverted microscopic analysis; type: functional
Summary of the method: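 Cryopreserved O. volvulus L3 larvae thawed at 37 °C, washed in NCTC/IMDM (1:1) with glutamine, penicillin and streptomycin, then set at […] worms per well in complete medium with 20% heat-inactivated FCS. Each well received 1.5 × 10^5 normal PBMCs; 10 wells per treatment, with DMSO and medium controls. Incubated at 37 °C in 5% CO2 for 6 days. Molting is scored by inverted microscopy as L4 larvae plus empty L3 casts.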

Onchocerca ochengi [3] = experiment: Antiparasitic activity against Onchocerca ochengi assessed as effect on microfilarial mobility at 10 ug/ml measured every 24 hrs for 120 hrs by inverted microscopic analysis; type: functional
Summary of the method: (§1)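 Microfilariae isolated from cattle skin snips; ≥15 per well cocultured on a confluent monkey kidney epithelial feeder layer in RPMI-1640 complete medium (25 mM HEPES, 5% newborn calf serum, pH 7.4) with compound, 37 °C, 5% CO2, 5 days, no medium change. Motility scored by inverted microscope every 24 h. Viability checked at 120 h. Duplicate wells. Active = 100% motility loss versus control.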

Chitinase = molecular target: T1, Chitinase (Onchocerca volvulus, UniProt Q25615); experiment: Inhibition of Onchocerca volvulus L3 larvae chitinase using 4-methylumbelliferyl-N,N',N''-beta-chitotrioside as a profluorescent substrate after 10 mins by fluorometric analysis
T1 sequence (Q25615 whole entry): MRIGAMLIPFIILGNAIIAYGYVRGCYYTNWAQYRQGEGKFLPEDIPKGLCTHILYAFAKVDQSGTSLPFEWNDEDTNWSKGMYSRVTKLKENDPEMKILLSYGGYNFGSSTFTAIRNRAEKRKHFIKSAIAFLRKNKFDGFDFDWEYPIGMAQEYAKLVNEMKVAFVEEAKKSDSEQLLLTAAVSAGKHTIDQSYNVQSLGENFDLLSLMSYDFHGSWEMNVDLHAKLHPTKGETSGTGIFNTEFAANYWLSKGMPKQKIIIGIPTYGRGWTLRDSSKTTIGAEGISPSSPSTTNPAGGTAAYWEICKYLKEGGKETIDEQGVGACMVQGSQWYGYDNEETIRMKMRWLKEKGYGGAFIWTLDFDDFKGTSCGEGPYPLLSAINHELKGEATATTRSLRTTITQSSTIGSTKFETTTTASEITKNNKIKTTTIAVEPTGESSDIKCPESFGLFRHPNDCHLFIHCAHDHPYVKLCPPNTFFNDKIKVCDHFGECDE
Summary of the method: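 OvCHT1 (1.25 units) with 20 μM 4-methylumbelliferyl-N,N',N''-β-chitotrioside in 200 mM NaCl, 20 mM Na3PO4 (pH 6.0), 1.0 mM EDTA and 0.5% DMSO at 37 °C. Screening used 25 μM compound, with a no-compound blank. Fluorescence increase is read over 10 min (ex 350 nm, em 440 nm). Triplicate reactions.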

Onchocerca ochengi [4] = experiment: Antiparasitic activity against Onchocerca ochengi assessed as effect on microfilarial mobility at 5 ug/ml measured every 24 hrs for 120 hrs by inverted microscopic analysis; type: functional; summary of the method: as §1
HEK-293T [5] = experiment: Protonophoric activity in human HEK293T cells assessed as mitochondrial membrane depolarization at 200 uM after 10 mins by flow cytometric analysis; type: functional, cell-based
Summary of the method: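 HEK-293T/17 cells trypsinized and resuspended at 1 × 10^6 cells/mL in PBS. Compound exposure is 10 min at 37 °C, with valinomycin as the depolarization control. JC-1 is then added for another 10 min at 37 °C. Cells are washed and analysed by flow cytometry in the green (FITC) and red (PE) channels for mitochondrial membrane polarization.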

Onchocerca volvulus [6] = experiment: Antiparasitic activity against Onchocerca volvulus assessed as inhibition of L3 to L4 larval molting at 50 uM after 6 days by using inverted microscopic analysis; type: functional, organism-based
Summary of the method: (§2)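 Cryopreserved L3 thawed at 37 °C and washed. 5–10 larvae per well in complete medium with 20% heat-inactivated FCS plus 1.5 × 10^5 normal PBMCs. 10 wells per treatment. Compounds tested singly or as a 1:1 pair. DMSO and medium controls included. Incubated at 37 °C, 5% CO2. Molting scored on day 6 by inverted microscope as L4 plus empty L3 cast. Reported as percent molting.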

HEK-293T [7] = experiment: Protonophoric activity in human HEK293T cells assessed as mitochondrial membrane depolarization at 50 uM after 10 mins by flow cytometric analysis relative to valinomycin; type: functional, cell-based
Summary of the method: (§3)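 HEK-293T/17 cells were trypsinized and resuspended at 1 × 10^6/mL in PBS. They were exposed to 50 μM compound (valinomycin control 200 nM) for 10 min at 37 °C, then stained with the JC-1 potential probe for 10 min at 37 °C. Cells were washed and analysed by flow cytometry using FL-1 green and FL-2 red channels.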

Onchocerca volvulus [8] = experiment: Antiparasitic activity against Onchocerca volvulus assessed as inhibition of L3 to L4 larval molting at 25 uM after 6 days by using inverted microscopic analysis; type: functional, organism-based; summary of the method: as §2
HEK-293T [9] = experiment: Protonophoric activity in human HEK293T cells assessed as mitochondrial membrane depolarization at 50 uM after 10 mins by flow cytometric analysis relative to closantel; type: functional, cell-based; summary of the method: as §3
HEK-293T [10] = experiment: Protonophoric activity in human HEK293T cells assessed as mitochondrial membrane depolarization at 50 uM after 10 mins by flow cytometric analysis; type: functional, cell-based; summary of the method: as §3

SMILES	motility % at 10 µg/mL (Onchocerca ochengi [3]) [%]	pIC50 (Chitinase)	motility % at 5 µg/mL (Onchocerca ochengi [4]) [%]	other results
Cc1cc(C(C#N)c2ccc(Cl)cc2)c(Cl)cc1NC(=O)c1cc(I)cc(I)c1O (stereo not given) [CLOSANTEL]	0	5.80	100	Activity (Onchocerca volvulus [1]): inactive; inhibition at 100 µM (Onchocerca volvulus [2]; 144 h): 97.6%; pKi (Chitinase): 6.33
Cc1ccc(NC(=O)c2cc(I)ccc2O)cc1	21	–	50	–
O=C(Nc1ccccc1)c1cc(I)cc(I)c1O	100	–	100	–
O=C(Nc1ccc(Cl)cc1)c1cc(I)ccc1O	100	–	100	–
COc1ccc(NC(=O)c2cc(Cl)cc(Cl)c2O)cc1	50	–	100	–
O=C(Nc1ccc(Br)cc1)c1cc(I)cc(I)c1O	100	6.17	100	–
COc1ccc(NC(=O)c2cc(I)cc(I)c2O)cc1	100	5.06	100	–
O=C(Nc1ccc(F)cc1)c1cc(I)cc(I)c1O	100	6.06	100	–
O=C(Nc1ccccc1)c1cc(Cl)cc(Cl)c1O	25	–	100	–
CC(C)[C@@H]1NC(=O)[C@H](C)OC(=O)[C@@H](C(C)C)NC(=O)[C@@H](C(C)C)OC(=O)[C@H](C(C)C)NC(=O)[C@H](C)OC(=O)[C@@H](C(C)C)NC(=O)[C@@H](C(C)C)OC(=O)[C@H](C(C)C)NC(=O)[C@H](C)OC(=O)[C@@H](C(C)C)NC(=O)[C@@H](C(C)C)OC1=O	–	–	–	Activity (HEK-293T [5]): Active
CC(C)c1ccc(NC(=O)c2cc(I)cc(I)c2O)cc1	100	5.80	100	–
COc1ccc(NC(=O)c2cc(C(C)C)cc(C(C)C)c2O)cc1	25	–	50	–
Cc1ccc(NC(=O)c2cc(C(C)C)cc(C(C)C)c2O)cc1	25	–	50	–
CC(C)c1cc(C(=O)Nc2ccc(Cl)cc2)c(O)c(C(C)C)c1	100	–	100	Activity (Onchocerca volvulus [1]): inactive; inhibition (Onchocerca volvulus [2]): Active; inhibition (Onchocerca volvulus [6]): inactive; Activity (HEK-293T [7]): Active; inhibition (Onchocerca volvulus [8]): inactive; Activity (HEK-293T [9]): Active
CC(C)c1cc(C(=O)Nc2ccccc2)c(O)c(C(C)C)c1	50	–	100	–
Cc1ccc(NC(=O)c2cc(Br)cc(Br)c2O)cc1	100	–	100	–
Cc1ccc(NC(=O)c2cc(I)cc(I)c2O)cc1	100	5.77	100	–
O=C(Nc1ccc(Cl)cc1)c1cc(Cl)cc(Cl)c1O	29	4.91	100	–
O=C(Nc1ccc(Cl)cc1)c1cc(Br)cc(Br)c1O	35	–	100	–
O=C(Nc1ccccc1)c1cc(Br)cc(Br)c1O [METABROMSALAN]	50	–	100	–
COc1ccc(NC(=O)c2cc(I)ccc2O)cc1	100	–	100	–
O=C(Nc1ccc(Cl)cc1)c1cc(I)cc(I)c1O	0	5.24	100	–
Cc1ccc(NC(=O)c2cc(Cl)cc(Cl)c2O)cc1	50	–	100	–
COc1ccc(NC(=O)c2cc(Br)cc(Br)c2O)cc1	50	5.26	100	–
O=C(Nc1ccccc1)c1cc(I)ccc1O	25	–	100	–
O=C(Nc1ccc(I)cc1)c1cc(I)cc(I)c1O	100	6.20	100	Activity (HEK-293T [10]): inactive; Activity (Onchocerca volvulus [1]): inactive; inhibition (Onchocerca volvulus [2]): Active; inhibition (Onchocerca volvulus [6]): inactive; inhibition (Onchocerca volvulus [8]): inactive

From ChEMBL document CHEMBL1799923, “Design, synthesis, and biological activities of closantel analogues: structural promiscuity and its impact on Onchocerca volvulus” (J Med Chem, 2011)
